From ChEMBL document CHEMBL3352761, “Synthesis, antitumor activity, and mechanism of action of benzo[b]chromeno[6,5-g][1,8]naphthyridin-7-one analogs of acronycine” (J Med Chem, 2014)
Calls of active or inactive are those of the source. No cut-off for these calls is given here.

How the values were obtained:
L1210 [1] = test: Induction of cell cycle arrest in mouse L1210 cells assessed as accumulation at S phase at 5 uM incubated for 21 hrs by propidium iodide staining based flow cytometry (reference value: 32%); type: functional
[2] = Cytotoxicity against human KB-3-1 cells after 96 hrs by MTT assay; type: functional, cell-based; conditions: KB 3-1, 96 h
L1210 [3] = test: Cytotoxicity against mouse L1210 cells after 48 hrs by MTT assay; type: functional, cell-based; conditions: L1210, 48 h
[4] = Induction of 117-bp DNA (unknown origin) alkylation incubated for 5 mins to 24 hrs by gel shift assay
How it was run: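 117-bp pBS plasmid fragment (EcoRI/PvuII cut), 32P-labelled at EcoRI end, gel-purified. Incubated with drug (rising concentrations up to 50 μM, or fixed 50 μM for kinetics) in 1 mM Na cacodylate pH 7.0, dark, room temperature. Covalent complex seen as shifted band on native 6% PAGE in TBE, phosphorimaging; T1/2 taken as time to half-maximal shift.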

[5] = Induction of 117-bp DNA (unknown origin) alkylation assessed as incubation time required to obtain maximum of covalent drug/DNA complex incubated for 5 mins to 24 hrs by gel shift assay
MC-38 = test: Antitumor activity against mouse C38 cells xenografted in mouse assessed as inhibition of tumor growth at 4 mg/kg, iv administered on day 12 and 24; type: functional
[6] = Induction of 117-bp DNA (unknown origin) alkylation assessed as incubation time required to obtain half of maximum of covalent drug/DNA complex incubated for 5 mins to 24 hrs by gel shift assay
How it was run: (§1)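 117-bp pBS EcoRI/PvuII fragment, 32P-end-labelled at EcoRI site, gel-purified; incubated with 50 μM drug in 1 mM Na cacodylate pH 7.0, dark, room temperature, 5 min to 24 h; 6% native polyacrylamide gel in TBE pH 8.3, ~5 h at 300 V; phosphorimaging of shifted band; T1/2 = time to half-maximal gel shift from quantification plots; nd if no maximum reached.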

L1210 [7] = test: Induction of cell cycle arrest in mouse L1210 cells assessed as accumulation at S phase at 2.5 uM incubated for 21 hrs by propidium iodide staining based flow cytometry (reference value: 32%); type: functional
L1210 [8] = test: Induction of cell cycle arrest in mouse L1210 cells assessed as accumulation at S phase at 10 uM incubated for 21 hrs by propidium iodide staining based flow cytometry (reference value: 32%); type: functional
[9] = Induction of 117-bp DNA (unknown origin) alkylation assessed as incubation time required to obtain half of maximum of covalent drug/DNA complex at 50 uM incubated for 5 mins to 24 hrs by gel shift assay; how it was run: as §1
[10] = Induction of 117-bp DNA (unknown origin) alkylation at 50 uM incubated for 24 hrs by gel shift assay
How it was run: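 Labelled 117-bp DNA fragment incubated with drug at increasing concentrations up to 50 μM in 1 mM Na cacodylate pH 7.0, dark, room temperature, 2 or 24 h; native polyacrylamide electrophoresis; bound/free ratio quantified relative to a 50 μM reference alkylator control; scored strong, weak (no plateau by 24 h) or none.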

Structure (SMILES)	Activity [4]	T1/2 [6] [h]	Activity (L1210 [1])	IC50 [2] [nM]	IC50 (L1210 [3]) [nM]	also measured
COc1cc2c(c3c1c(=O)c1cc4ccccc4nc1n3C)[C@@H](OC(=O)/C=C/c1ccc(C(F)(F)F)cc1)[C@@H](OC(=O)/C=C/c1ccc(C(F)(F)F)cc1)C(C)(C)O2 (racemic)	Active			420	9100	Activity (L1210 [8]): 60%
COc1c2c(cc3c1c(=O)c1cc4ccccc4nc1n3C)OC(C)(C)[C@@H](O)[C@H]2O (racemic)				7000	12500	
COc1c2c(cc3c1c(=O)c1cc4ccccc4nc1n3C)OC(C)(C)[C@H]1OC(=O)O[C@@H]21 (racemic)	Active		68%	12000	20000	
COc1c2c(cc3c1c(=O)c1cc4ccccc4nc1n3C)OC(C)(C)C=C2			inactive	14000	24000	
COc1cc2c(c3c1c(=O)c1ccccc1n3C)C=CC(C)(C)O2 [ACRONINE]				3700		
COc1cc2c(c3c1c(=O)c1cc4ccccc4nc1n3C)[C@@H](O)[C@@H](OC(=O)/C=C/c1ccc(C(F)(F)F)cc1)C(C)(C)O2 (racemic)	Active	2	69%	13	90	T1/2 [9]: 2 h; Tmax [5]: 8 h
COc1ccc(/C=C/C(=O)O[C@@H]2c3c(cc(OC)c4c(=O)c5cc6ccccc6nc5n(C)c34)OC(C)(C)[C@@H]2OC(=O)/C=C/c2ccc(OC)cc2)cc1 (racemic)	Active		70%	370	9600	
COc1cc2c(c3c1c(=O)c1cc4ccccc4nc1n3C)[C@@H](OC(=O)/C=C/c1ccccc1)[C@@H](OC(=O)/C=C/c1ccccc1)C(C)(C)O2 (racemic)				540	5000	
COc1cc2c(c3c1c(=O)c1cc4ccccc4nc1n3C)C=CC(C)(C)O2			inactive	3700	11000	
COc1cc2c(c3c1c(=O)c1cc4ccccc4nc1n3C)[C@@H](O)[C@@H](O)C(C)(C)O2 (racemic)					5100	

Second part, led by results:

Activity [4]	T1/2 [6] [h]	Structure (SMILES)	Activity (L1210 [1])	IC50 [2] [nM]	IC50 (L1210 [3]) [nM]	also measured
inactive		COc1ccc(/C=C/C(=O)O[C@@H]2[C@H](OC(C)=O)c3c(cc(OC)c4c(=O)c5cc6ccccc6nc5n(C)c34)OC2(C)C)cc1 (racemic)	70%	470	2900	
Active	1.5	COc1cc2c(c3c1c(=O)c1cc4ccccc4nc1n3C)[C@H](OC(C)=O)[C@H](OC(C)=O)C(C)(C)O2		35	210	Tmax [5]: 3 h; TGI (MC-38): Active
	0.333	COc1cc2c(c3c1c(=O)c1cc4ccccc4cc1n3C)C(OC(C)=O)C(OC(C)=O)C(C)(C)O2 (single isomer, unassigned; (+))				
Active		COc1cc2c(c3c1c(=O)c1cc4ccccc4nc1n3C)[C@@H](OC(C)=O)[C@@H](OC(=O)/C=C/c1ccc(C(F)(F)F)cc1)C(C)(C)O2 (racemic)		390	3800	Activity (L1210 [7]): 73%
inactive		COc1c2c(cc3c1c(=O)c1cc4ccccc4nc1n3C)OC(C)(C)[C@@H](OC(C)=O)[C@H]2OC(C)=O (racemic)		8800	10300	
	0.333	COc1cc2c(c3c1c(=O)c1cc4ccccc4cc1n3C)C(OC(C)=O)C(OC(C)=O)C(C)(C)O2 (single isomer, unassigned; (-))				
Active	1	COc1cc2c(c3c1c(=O)c1cc4ccccc4nc1n3C)[C@@H](OC(C)=O)[C@@H](OC(C)=O)C(C)(C)O2		110	190	Tmax [5]: 3 h; TGI (MC-38): inactive
Active	0.5	COc1cc2c(c3c1c(=O)c1cc4ccccc4cc1n3C)[C@@H](OC(C)=O)[C@@H](OC(C)=O)C(C)(C)O2 (racemic)	73%	100		Tmax [5]: 2 h
Active	0.75	COc1cc2c(c3c1c(=O)c1cc4ccccc4nc1n3C)[C@@H](O)[C@@H](OC(=O)/C=C/c1ccccc1)C(C)(C)O2 (racemic)		30	110	Tmax [5]: 3 h; Activity (L1210 [8]): 66%
Active		COc1ccc(/C=C/C(=O)O[C@@H]2[C@H](O)c3c(cc(OC)c4c(=O)c5cc6ccccc6nc5n(C)c34)OC2(C)C)cc1 (racemic)	76%	23	290	
Active		COc1cc2c(c3c1c(=O)c1cc4ccccc4nc1n3C)C(OC(C)=O)C(OC(C)=O)C(C)(C)O2 (racemic)	68%	37	200	Activity [10]: Active; inhibition in vivo at 4 mg/kg (MC-38; C38, 288 h, read-out: TGI): 95%
Active		COc1cc2c(c3c1c(=O)c1cc4ccccc4nc1n3C)[C@H]1OC(=O)O[C@H]1C(C)(C)O2 (racemic)	76%	41	120	
Active		COc1cc2c(c3c1c(=O)c1cc4ccccc4nc1n3C)[C@@H](OC(C)=O)[C@@H](OC(=O)/C=C/c1ccccc1)C(C)(C)O2 (racemic)	73%	320	2100	
